Compound activity: PubChem, several laboratories
This is a sample that favours compounds with a hit; in the whole collection about 3.7% have one here.
GPR7 antag = human neuropeptides B/W receptor 1 antagonism | AID 1861 | inhibition, % at 4.4 µM | actives 1.1% (n = 290,000) | GPR7-expressing cells, fluorescence antagonist assay | P48145; in the data active = inhibition above about 16%, passing the limit was not always enough;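 also: cells stimulated with the agonist NPW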
CHO parental Ca = counter-screen for OX1R antagonists: effect in parental CHO cells; AID 463079; inhibition, % at 5.6 µM; parental CHO-K1, ATP-induced calcium, Fluo-8 fluorescence; actives 0.63% (n = 330,000);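 active = inhibition above that plate's mean sample inhibition plus 3 SD, cut at about 26% in these data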
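Test system: parental CHO cells; detection: calcium-sensitive Fluo-8 fluorescence; evaluation: percent inhibition of calcium signal; also added: ATP as calcium-mobilizing challenge; repeats: one well per compound; control set: ATP-challenged DMSO wells low, unchallenged DMSO wells high; compound: single nominal dose of 5.6 µM per compound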
PGE2 EP2 inh = blocks the human prostaglandin E2 receptor EP2; C6 glioma cells expressing human EP2, cAMP TR-FRET; cells stimulated with saturating PGE2; inhibition, % at 25 µM; actives 0.52% (n = 260,000); AID 1422;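 active = percent inhibition above 40 after rounding to a whole number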;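 also: rat C6 glioma host cells with rolipram phosphodiesterase inhibitor present; the protocol text gives 20 µM as final concentration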
OX1R antag-1 = OX1R (human) antagonism | OX1R-expressing cells, FRET antagonist read-out | inhibition, % at 6.6 µM | actives 1.8% (n = 330,000); in the data active = inhibition mostly above about 38%, no sharp cut-off; inactive = mostly below about 40%
Target sequence (O43613 whole entry, looked up): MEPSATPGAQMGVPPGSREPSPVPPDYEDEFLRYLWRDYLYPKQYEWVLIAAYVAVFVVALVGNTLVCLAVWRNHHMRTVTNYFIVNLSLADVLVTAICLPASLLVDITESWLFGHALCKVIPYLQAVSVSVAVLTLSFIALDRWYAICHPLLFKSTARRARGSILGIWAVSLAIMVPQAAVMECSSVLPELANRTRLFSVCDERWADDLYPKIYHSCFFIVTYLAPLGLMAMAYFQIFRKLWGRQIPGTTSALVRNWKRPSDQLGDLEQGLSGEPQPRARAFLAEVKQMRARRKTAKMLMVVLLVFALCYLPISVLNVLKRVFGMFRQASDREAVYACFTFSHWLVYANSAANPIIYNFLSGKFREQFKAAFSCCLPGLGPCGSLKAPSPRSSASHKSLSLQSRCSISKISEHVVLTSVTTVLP
EP2 mod = EP2 receptor (human) modulation | P43116 | EP2-expressing cells, cAMP HTRF FRET, PGE2 co-stimulation | induction, % at 25 µM | actives 0.83% (n = 260,000);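 active = compounds whose cAMP rise, as percent of the full-agonist control response, exceeds 60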;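 also: rat C6 glioma line stably carrying human EP2 under a CMV promoter; the protocol text gives 20 µM as final concentration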
OX1R antag-2 = antagonists of human orexin 1 receptor; CHO/OX1R cells, Fluo-8 calcium fluorescence, orexin A; actives 0.43% (n = 330,000); AID 434989; inhibition, % at 5 µM;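 active = inhibition above its plate's threshold, mean inhibition of all tested compounds on the plate plus 3 SD, cut at about 37% in these data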
Numbers stand for hits; - = inactive; . = not tested or not shown; ! = not active in a repeat.

SMILES | GPR7 antag | CHO parental Ca | PGE2 EP2 inh | OX1R antag-1 | EP2 mod | OX1R antag-2
CS(=O)(=O)N(CC(=O)NCCSCc1ccccc1)c1ccccc1Cl | - | - | . | - | . | -
CC(C)n1nccc1NS(=O)(=O)c1ccccc1 | . | - | . | - | . | -
COc1ccc(C(=O)[C@H](Br)[C@H](Br)C(=O)O)cc1 | . | . | 42 | . | - | .
CCC/C(=N\NC(=O)Cc1csc(N2CCOCC2)n1)c1ccccc1 | - | - | - | - | - | -
COC(=O)c1cn(C(=O)/C=C/c2ccc(OC)c(OC)c2)c2ccccc12 | - | - | 43 | - | - | -
COc1ccc(N(CC(=O)NCc2ccccc2OC)S(=O)(=O)c2c(C)nn(C)c2C)cc1 | - | - | - | - | - | -
CC(C)c1nc2ccccc2c2nnc(SCC(=O)Nc3nc4c(s3)CCCC4)n12 | . | . | - | . | 64 | .
O=C(CN1CCN(Cc2ccc3c(c2)OCO3)CC1)c1c[nH]c2ccccc12 | - | - | - | - | - | -
N=c1c(C(=O)NCc2ccco2)cc2c(=O)n3ccccc3nc2n1C1CCCC1 | - | - | . | 54 | . | -
CC(C)CN1C(=O)c2ccc(C(=O)NCc3ccccn3)cc2C1=O | - | - | . | - | . | -
CCCOc1ccc(N2C(=O)CC(NCc3ccc(S(N)(=O)=O)cc3)C2=O)cc1 (centres undefined) | - | - | - | - | - | -
CCc1cc2ccccc2nc1SCC(=O)Nc1ccccc1C(F)(F)F | . | . | - | . | 61.2 | .
O=C(O)CCCC(=O)Nc1cccc([N+](=O)[O-])c1 | - | - | - | - | - | -
Cc1ccc(C2=NOC(=O)/C2=C\C=C\c2ccccc2)cc1 | - | . | 98 | . | - | .
COc1ccc2[nH]c3c(c2c1)CCN1C(=O)C(CC(=O)NC/C=C(\C)CCC=C(C)C)C[C@H](C(=O)N2CCCCC2)[C@@]31C (some centres undefined) | . | - | . | - | . | 51.1
COc1ccc(-n2ncc3c(=O)n(CC(=O)Nc4ccc5c(c4)OCCO5)cnc32)cc1 | - | - | . | - | . | -
O=C(CN1CCCC1c1nc(-c2ccncc2)n[nH]1)N1CCCC1 (centres undefined) | . | . | . | . | - | .
C=CC[C@@H](CC(=O)N(CCO)Cc1ccccc1)C(=O)N[C@@H](COC(=O)[C@@H](CC=C)Cc1ccc(F)cc1)Cc1c[nH]c2ccccc12 | . | - | . | - | . | -
COc1ccc2c3c([nH]c2c1)[C@H]1C[C@@H]2[C@H](C[C@@H](O)[C@H](OC)[C@H]2C(=O)O)CN1CC3 | . | . | 51.2 | . | - | .
COc1cccc(-c2csc(NC(=O)Nc3ccccc3)n2)c1 | - | 32 | . | 74 | . | 45
CSc1nc(-c2ccccc2)nc2c1COC(C)(C)C2 | - | - | - | - | 64.5 | -
CC(O)CNCc1ccc(Cl)cc1Cl (centres undefined) | - | - | - | - | - | -
Nc1ccc(-c2c3ccc(=O)cc-3oc3cc(O)ccc23)cc1C(=O)O | - | 70.0 | . | 69.3 | . | 83.8
CNc1ccccc1C(C)(C)c1cc(-c2cccc(OC)c2)no1 | - | 41 | - | - | - | -
CCCOc1ccccc1C1NC(=O)NC(C)=C1C(=O)OCc1ccccc1 (centres undefined) | - | - | - | - | 64.2 | -
SMILES | GPR7 antag | CHO parental Ca | PGE2 EP2 inh | OX1R antag-1 | EP2 mod | OX1R antag-2
CCOc1ccc(CCNC(=O)CS(=O)Cc2nc(-c3ccccc3C)oc2C)cc1OCC (centres undefined) | - | - | . | 57 | . | -
Cc1cccc(-c2nnc(SCc3nc4ccccc4[nH]3)n2Cc2ccco2)c1 | - | - | - | - | - | -
Fc1ccc(C2CC(c3ccco3)=Nc3ccccc3S2)cc1 (centres undefined) | - | - | - | - | 62 | -
Oc1ccc(-c2csc(-c3cccnc3)n2)cc1O | - | - | - | - | - | -
Cn1c(=O)c2c(n(C)c1=O)=NC1(CCCCC1)ON=2 | - | - | - | 71 | - | -
Cn1nc(C(=O)Nc2ccccc2N2CCOCC2)ccc1=O | . | - | . | - | . | -
c1ccc(Oc2nc(-c3cccnc3)nc3ccccc23)cc1 | - | - | - | - | 86.6 | -
CCn1c(C)nc2cc(C(=O)NNC(=O)c3ccc(C)cc3)ccc21 | . | - | . | - | . | -
C/C(=N\Nc1nc2ccccc2nc1C)c1ccccc1O | - | - | - | 64 | - | -
COc1ccc(OC)c(-c2csc(NC(=O)Cc3ccc(F)cc3)n2)c1 | - | - | . | - | . | -
CCN(CC)C(=S)SSC(=S)N(CC)CC | - | - | 60! | - | - | -
CCOC(=O)c1c(-c2ccc(OC)cc2)oc2ccc(OCC(N)=O)cc12 | - | - | . | - | . | -
CC(=O)Nc1ccc(Nc2c3c4c(cccc4n(C)c2=O)C(=O)c2ccccc2-3)cc1 | - | - | - | - | - | -
CC(C)c1ccc(NC(=O)CSC(C)c2nc3ccccc3c(=O)[nH]2)cc1 (centres undefined) | - | - | - | 63 | - | -
COc1cccc(/C=C2\SC(=S)N(CCC(=O)NNC(=O)c3ccccc3OC)C2=O)c1 | - | - | . | - | . | -
O=C(O)c1ccc2c3c(cccc13)C(=O)N(c1ccccc1)C2=O | - | - | - | 58 | - | -
COc1ccc(NC(=O)NC(C)c2ccc3c(c2)OCO3)c(OC)c1 (centres undefined) | - | - | . | - | . | -
COc1cc(CNC(C)(C)CO)cc(Br)c1OCc1ccc(Cl)cc1 | 37 | - | - | - | - | -
CC(=O)Nc1ccc(NC(=O)C(C)OC(=O)c2cc(S(=O)(=O)N3CCOCC3)ccc2Cl)cc1 (centres undefined) | . | - | . | - | . | -
CCNc1c2c3c(cccc3n(C)c1=O)C(=O)c1ccccc1-2 | - | 69.0 | - | - | - | 88.5
CN1CCN(C(c2cccc(Cl)c2)c2ccccc2Cl)CC1 (centres undefined) | - | - | - | - | - | -
Cc1cc(C)n2nc(SCc3c(F)cccc3Cl)nc2n1 | - | - | . | - | . | -
CC1CCC(C(C)C)C(OC(=O)C[n+]2cc(-c3ccc(Cl)cc3)n3c2CCCCC3)C1 (centres undefined) | 59 | - | - | - | - | -
Nc1ccccc1SCC(=O)N1c2ccccc2Sc2ccc(C(F)(F)F)cc21 | . | . | - | . | 88.4 | .
Cc1nnc(NC(=O)c2sc3nc(-c4cccs4)cc(C(F)(F)F)c3c2N)s1 | - | 42.1 | - | - | - | 84.8
SMILES | GPR7 antag | CHO parental Ca | PGE2 EP2 inh | OX1R antag-1 | EP2 mod | OX1R antag-2
COc1cccc(C(C)NC(=O)Nc2cccc(C(F)(F)F)c2)c1 (centres undefined) | - | - | - | - | - | -
CCN(C(=O)C1CC1)c1nc(-c2ccc(OC)cc2)cs1 | . | . | - | . | - | .
Cc1cc(C)cc(NC(=O)c2ccc([N+](=O)[O-])o2)c1 | - | . | - | . | - | .
COc1ccc(OC)c(-n2nnnc2SCC(=O)Nc2ccc3c(c2)OCCO3)c1 | - | - | - | - | - | -
O=C(Nc1ccc(F)cc1)NC1CCN(Cc2nnnn2Cc2ccco2)CC1 | - | - | - | - | - | -
CCc1cc2ccc(OC)cc2nc1SCC(=O)Nc1ccccc1C | . | . | - | . | 80 | .
COc1ccc(CC(=O)Nc2ccncc2Cl)cc1 | - | 34.9 | . | - | . | -
